ChEMBL document CHEMBL4513216, “Probing the Open Global Health Chemical Diversity Library for Multistage-Active Starting Points for Next-Generation Antimalarials” (ACS Infect Dis, 2020)

Test: Toxicity liver stage against HepG2, at 10uM
Format: cell-based
Design: test concentration 10 uM, cell line HepG2-A16-CD81EGFP
Settings: human, HepG2-A16-CD81EGFP cells; read-out: INHIBITION
How it was run: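 Uninfected HepG2-A16-CD81EGFP cells, 3 × 10^3 per well, 1536-well, plated on prespotted compound at 10 μM final, parasite-free screening media added to match infected plates; puromycin 10 μM positive, DMSO 0.5% negative; run in parallel with 48 h PbLuc assay at 37 °C, 5% CO2; viability by CellTiter-Glo luminescence, normalized to controls.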

| SMILES | cytotoxicity at 10 µM [%] |
| --- | --- |
| CCS(=O)(=O)NCC(Cc1cccc(F)c1)N1CCNC1=O (configuration not stated) | -1.89 |
| NCc1cnc(Nc2ccccc2)nc1 | 8.55 |
| CC(C)Nc1nc2c(c(NC3CC3)n1)CCN(C1CCOCC1)CC2 | 12.3 |
| COCC1COCCC12CCN(C(=O)CC1=CCCCC1)CC2 (configuration not stated) | -1.86 |
| CN1CCN(CCO)C(=O)C12CCN(c1nccs1)CC2 | 3.88 |
| c1cnc(NCc2n[nH]c3c2CCN(Cc2cccnc2)C3)nc1 | -7.15 |
| CCOCC1CN(Cc2ccc3c(c2)OCO3)Cc2ncn(C)c21 (configuration not stated) | 5.61 |
| CCn1nccc1CNc1[nH]cnc2nncc1-2 | 3.15 |
| Cc1nn(C)cc1CN1CCCC1c1cccc(Nc2nccs2)n1 (configuration not stated) | 4.25 |
| Cc1cn[nH]c1C1COCCN1S(=O)(=O)c1cn[nH]c1 (configuration not stated) | -24.6 |
| CN(C)c1nccc(C2CCCN(C(=O)CO)C2)n1 (configuration not stated) | -29.1 |
| O=C(CCc1cc(Cl)no1)N1CCC(c2cc3ncccc3cn2)CC1 | 4.76 |
| Cc1n[nH]c(C)c1-c1nccnc1CC1CCCN(C)C1 (configuration not stated) | -18.3 |
| O=C(Cc1ccc(F)cc1)N1CCCC(c2n[nH]c3nccnc23)C1 (configuration not stated) | 4.59 |
| O=C(Nc1cn[nH]c1)N1CCN(CCSc2ccccc2)CC1 | 4.32 |
| N#Cc1ncn(CC(=O)N2CCCC2c2cccs2)n1 (configuration not stated) | -21.7 |
| O=C(CN1CCCc2sccc2C1=O)NC1CCc2nccn2C1 (configuration not stated) | 16.1 |
| CCN(C(=O)CN1CCN(CC(C)O)CC1)C1=CCCCC1 (configuration not stated) | 8.67 |
| COc1cc(NC2CCCN(c3ncccn3)C2)cc(OC)c1 (configuration not stated) | -16 |
| COC(=O)c1ccc(CN2CCN(Cc3nc(C)no3)CC2)s1 | 4.07 |
| N#Cc1cccnc1NCCNC(=O)NCCSC(F)(F)F | 1.2 |

| SMILES | cytotoxicity at 10 µM [%] |
| --- | --- |
| CC(Oc1ccc(F)cc1)C(=O)N(CC(N)=O)C1CCCC1 (configuration not stated) | 0.217 |
| CN1CCN(C(=O)c2csnn2)c2ccccc21 | -1.15 |
| Cc1noc(CS(=O)(=O)c2cc(F)ccc2F)n1 | -0.23 |
| CC(Nc1nc2c(cnn2C)c(=O)[nH]1)c1ccc(F)cc1 (configuration not stated) | 16.6 |
| Cc1cc(CN(C)CC2CCCCC2)no1 | 13.2 |
| O=C(c1cc(-n2cccn2)ccn1)N1CCOc2ccc(F)cc21 | 1.26 |
| NC(=O)CCN(C(=O)CSc1ccc(F)cc1)c1ccc(F)cc1 | -2.17 |
| CC1CCN(C)c2ccccc2N1C(=O)c1ccnc(-n2cncn2)c1 (configuration not stated) | 2.37 |
| CC(C)c1nc(C2CCCN(c3nccc(N4CCCC4)n3)C2)no1 (configuration not stated) | 27.6 |
| COCCCC(=O)N(CCC(=O)O)Cc1ccc(F)c(F)c1 | 4.91 |
| Cc1ncc(Cl)c(C(=O)N2CC(=O)N(C)c3ccccc32)n1 | 5.35 |
| CCc1cnccc1C(=O)NC1CCN(Cc2ccccc2F)CC1 | -4.35 |
| CC(C)OCc1noc(C2CCCOC2)n1 (configuration not stated) | 5.31 |
| Cn1cc(C2CCCN2C(=O)Cn2ccc3ccccc32)cn1 (configuration not stated) | 5.08 |
| CCOc1ccccc1CNC(=O)c1cnn(CC)c1C(F)(F)F | 3.67 |
| Cc1nnc(CN(Cc2cccc(Cl)c2)C(C)C)o1 | 1.69 |
| Cc1ccc(C)c(C(O)CN(C)Cc2nnc3ccccn23)c1 (configuration not stated) | -13.8 |
| COCC(NC(=O)NCc1sc(C)nc1C)c1ccco1 (configuration not stated) | 6.75 |
| CCCn1nnnc1CN(C)C(C)c1ccc(C)cc1 (configuration not stated) | -3.21 |
| CNC(=O)C1Cn2ccnc2C2(CCN(C(=O)NC3CCCC3)CC2)O1 (configuration not stated) | -104 |
| CNC(=O)N1CC[C@@H]2CN(Cc3ccccc3)S(=O)(=O)[C@@H]2CC1 | -96.6 |

| SMILES | cytotoxicity at 10 µM [%] |
| --- | --- |
| Cc1ccc(-c2cn(C3CCN(C(=O)[C@H]4CCCO4)CC3)nn2)cc1 | -8.93 |
| COc1cccc(CNC(=O)N2CCCC(Cn3cc(CN)nn3)C2)c1 (configuration not stated) | -2.07 |
| Cc1noc(C)c1-c1n[nH]c2c1CN(S(=O)(=O)c1cccnc1)CC2 | -11 |
| Cc1nc2c(c(=O)n1C)CCN(C(=O)Cn1cccc1)CC2 | -2.18 |
| COc1cc(C)c(CN2CCC3(CC2)[C@H](O)C[C@@H]3OCCN)cc1C | 13.6 |
| CCN(CC)S(=O)(=O)NC1CCCc2nc(-c3ccccc3)ncc21 (configuration not stated) | 17.2 |
| CCOc1ccc(C2CC(=O)NCc3nc(N)sc32)cc1CO (configuration not stated) | -6.33 |
| COc1ccc(OC2CCN(C(=O)[C@@H](N)Cc3c[nH]cn3)CC2)cc1 | 0.653 |
| CN(C)CC1(O)CCN(C(=O)c2cnc(-c3ccccn3)nc2)C1 (configuration not stated) | 4.82 |
| CC(=O)c1cnc(NCCN2CCCC(c3ccccc3)C2)nc1C (configuration not stated) | -3.44 |
| CCNC(=O)[C@@H]1C[C@@H](NC(=O)Cc2ccncc2)CN1Cc1ccsc1 | -0.368 |
| Cc1[nH]nc(CCC(=O)N2CCCC(OCc3cccnc3)C2)c1C (configuration not stated) | -5.07 |
| Cc1ccc(NC(=O)C2CSCN2C(=O)c2cnccn2)cc1C (configuration not stated) | -8.3 |
| Cc1cccc(-c2nc(C)nn2CC(=O)NC2CCCC2)c1 | -12.5 |
| CC(=O)N1CCC[C@H]1C(=O)NCCOc1cccc(Cl)c1 | -8.78 |
| COc1ncccc1CNC(=O)c1cccnc1O | -4.02 |
| Cc1c(F)cc(C(=O)O)cc1S(=O)(=O)Nc1cccc(C(F)F)c1 | -1.35 |
| Cn1cc(CN2CCCN(C(=O)c3cc[nH]n3)CC2)cn1 | -8.72 |
| CCn1cc(NC(=O)NCC(O)COc2cccc(F)c2)cn1 (configuration not stated) | -2.86 |
| O=C(Nc1cnn(CCN2CCOCC2)c1)c1cc(F)ccc1F | -8.8 |
| CCn1ccnc1CN1CCN(CCOc2cccc(C#N)c2)CC1 | -6.95 |

| SMILES | cytotoxicity at 10 µM [%] |
| --- | --- |
| COc1ccc(CN(Cc2cnc(N)nc2)CC2CCCO2)c(OC)c1 (configuration not stated) | -0.438 |
| Cn1cc(CN2C[C@H]3CCC[C@@H](CNc4nccn4C)[C@H]3C2)cn1 | 10.9 |
| Cc1ccc(CN2CCCn3nnc(COCC4CC4)c3C2)s1 | -6.51 |
| O=S(=O)(c1cccs1)N1CCCn2nnc(CN3CCCCC3)c2C1 | -17.5 |
| CC(C)CNC(=O)[C@H]1CCS(=O)(=O)[C@@H]2CN(CC(C)C)C[C@H]12 | -1.66 |
| CC1c2ncc(Cn3cccn3)n2CCN1c1ncccn1 (configuration not stated) | -108 |
| O=C(c1ccncc1)N1CC[C@@H]2CN(C3CCOCC3)CCO[C@@H]2C1 | -110 |
| CC(C)CN1C(=O)C2(CCN(Cc3ccoc3)C2)c2ccccc21 (configuration not stated) | 4.82 |
| Cc1cccc(CN2CCC3(CCC(CC(=O)N(C)C)CC3)CC2)n1 | -113 |
| CC[C@@H]1N(Cc2ccsc2)CCC[C@]12CCC(=O)N2C | 10 |
| Cc1nnc([C@]23COC[C@H]2CN(Cc2cnn(C)c2)C3)o1 | -3.77 |
| Cc1cc2c(=O)n3c(nc2s1)CCN(Cc1c[nH]cn1)CC3 | -17.6 |
| Cn1cc(C(=O)NCc2cncc3c2CCNC3)cn1 | -91.6 |
| CCOCC(=O)N1CCc2c(CN(C)C)nn(C(C)C)c2C1 | -2.63 |
| Cn1cncc1CNC1CC2(CCN(S(C)(=O)=O)CC2)c2ccccc21 (configuration not stated) | 1.55 |
| CCS(=O)(=O)N1CCC2(CCC(N3CCCC3)c3ccccc32)CC1 (configuration not stated) | 0.257 |
| Cc1ccc(CN2CC[C@@H]3[C@@H](CO[C@H]3CN3CCN(C)CC3)C2)cc1 | -2.74 |
| c1cncc(C2COC3(CCN(CC4CCOCC4)CC3)C2)c1 (configuration not stated) | -10.4 |
| O=C(Cn1c(=O)[nH]c2cn(-c3ccccc3)c(=O)n21)Nc1ccccc1 | 18.6 |
